System: MS2 coat protein
Test: apparent Kd, MS2 coat protein; higher = weaker binding; RNA-MaP array; FMN 200 µM where present
Summary of the method: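 Designs on Illumina sequencing-chip clusters, transcribed by stalled E. coli RNA polymerase, were exposed to SNAP-549-labelled MS2 coat protein in doubling steps from 0.7 or 1.5 nM up to 3 µM, without and then with constant ligand. The buffer held 100 mM Tris-HCl pH 7.5, 80 mM KCl, 4 mM MgCl2, BSA, DTT, yeast tRNA and Tween-20. Apparent Kd values are medians of filtered per-cluster binding-curve fits to green signal normalised to red-channel RNA signal and control-cluster median Fmax.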

[1] = designed as: OFF switch for flavin mononucleotide, no ligand
[2] = ligand present: flavin mononucleotide, designed as: OFF switch for flavin mononucleotide
[3] = designed as: ON switch for flavin mononucleotide, no ligand
[4] = ligand present: flavin mononucleotide, designed as: ON switch for flavin mononucleotide

Sequence | apparent Kd [1] [nM] | apparent Kd [2] [nM] | apparent Kd [3] [nM] | apparent Kd [4] [nM]
AUCAUCUUAUCAGGAUAUGCGUGUCGACGAAAGUAGACAAUCUUGAUAACAUGAGGAUCACCCAUGUAGAAGGGAUGAGAUGAU | 46.6 | 40.2 | – | –
UUGGACGUCGUAGGAUAUGUAGGAUAUUCCUACAUGAGGAUCACCCAUGUUGACCUGGAAGAAGGACAGAAGGACGAUGUCCAU | – | – | 64.2 | 4.64
GGUUGGCGAGGAUAUACAUGAGGAUCACCCAUGUGGUCCUGUGGCUGGUAAAACCUUUGUAGAAGGCGCGGGUC | 215 | 240 | – | –
GCAGGAUAAGUGAGGAUAUACCUAUGGAUACAUAGGUAGAAGGCACAUGAGGAUCACCCAUGUUCCUUGCCUGC | 13 | 42.7 | – | –
UCAACCGGCGCCGGUUAAACAUGAGGAUCACCCAUGUACUCCAGAAGGCCGCCCAAGAACGGAGUGGAGGAUAUGGAGGUUCUC | – | – | 45.1 | 28.7
CUCAUGUAAGGAUAUCAGUAGUAAAAAAAUAAAAUUACUACUGAGAAGGUACAUGAGGAUCACCCAUGUCCUUC | 96.1 | 56.2 | – | –
AAUCAACGAAUACCAGGGCAUUAAUGAGAAGGCCAAUCACAUGAGGAUCACCCAUGUACGAGAGUGGAGGAUAUCAGUGGGCCG | – | – | 111 | 11.3
GUGCUUGUCGAAGGAUAUGGUUACAUGAGGAUCACCCAUGUUAUGCUUGGUUACUUGUUUAGUUUCCAGAAGGUCGAUUAGUUG | 53.4 | 163 | – | –
AAUUAAUUGUAGAAGGUACUUAAUUAUGUUAUGUAAGGAUAUACGUAAUUAUUACGACAUGUAUGACAUGAGGAUCACCCAUGU | – | – | 7.72 | 7.82
GGAUGAGCAAUAGGAUAUGCUGGGAUUGAAUGGGUAGAAGGAUUUCUAGUGGUAAAGACAUGAGGAUCACCCAUGUCGCGGCCC | – | – | 45.7 | 45.2
GGUUGGCGAGGAUAUACAUGAGGAUCACCCAUGUGGUCCUGUGGCUGAUCUUGCCUUUGUAGAAGGCGCGGAUC | 49.7 | 53.6 | – | –
AUCUCACAUGAGGAUCACCCAUGUUAGGAUAUUGUUUCUUGAUGAUUACAUCAAGCGAUAAGAAGGGACAGACU | 25.6 | 27.4 | – | –
AAUGGGCAGCAGAAGGCAUGUCAUAAGACAUGAGGAUCACCCAUGUAGUUAAGGCGAAAGCCGCAUGAGGAUAUGCUGCCCUAA | – | – | 66 | 6.71
UGAUAGGACAGAGGAUAUGCCGAUAGGAUCUAUUAUCGAAGAAUCCUCACAUGAGGAUCACCCAUGUAGAAGGCUGUCCUAUCU | 9.32 | 36.6 | – | –
CCCAUGUCAGGAUAUCUAAGAGAGGGCCAGCCCUCUCCUCCGGAGAAGGGACAUGAGGAUCACCCAUGUAAAAC | 129 | 25.5 | – | –
UACGUACAGAAGAACUCCGGGUCCAGAAGGGACAUGAGGAUCACCCAUGUACCGUUGAUUGCUUGUCAGGAUAUGGACCCGGCC | 6.67 | 28 | – | –
UGGACUGGGCAGAAGGGACAUGAGGAUCACCCAUGUCUUGGGCUACUUCAGUCAGGAUAUGCCCAUUAAAUAUCCGUGCAUCAA | 14.9 | 73.3 | – | –
UUAAAUCAUGUAGGAUAUGCAUGGCGAAGCUACGCAGAAGGACAUGAGGAUCACCCAUGUUAUAGCGACCAAGUAAGGUUGCAA | 91.6 | 197 | – | –
GGAUGACAAAGUCAUCCAAAUCGAACAUGAGGAUCACCCAUGUAGGAUAUGCAACUCAAAGAGUUGCAGAAGGACAUGUGCUUU | 40.9 | 172 | – | –
UGGUACUAGGGAGGAUAUGGGAAGAUACAUGAGGAUCACCCAUGUUUAAGAAUGCCGAGAGGCAACUAGAAGGCCCGAGUACCU | – | – | 456 | 21.6
CCGGAUAUGCAGGAUAUCGUAUCGGAUACGAUACGAGAAGGGUAUACAUGAGGAUCACCCAUGUGCCUUACCGG | 19.3 | 20 | – | –
AGCAUGCAGUAGGAUAUCGAUCCGCAAUAUGAACGAGAAGGACUGACAUGAGGAUCACCCAUGUGCGUCCUAGG | 16.5 | 19.7 | – | –
GGUACUCAAAGAGUACCAAUACGAACAUGAGGAUCACCCAUGUAGGAUAUGCUACUCAAAGAGUAGCAGAAGGAUAUGAUGUAU | 39.7 | 44.9 | – | –
UGGAACUAGGGAGGAUAUGGGAAGAUACAUGAGGAUCACCCAUGUUUAAGAAUGCCGAGAGGCAACUAGAAGGCCCUAGUACCU | – | – | 454 | 20.3

Sequence | apparent Kd [1] [nM] | apparent Kd [2] [nM] | apparent Kd [3] [nM] | apparent Kd [4] [nM]
GUGGCCCAGGCACAGGAUAUGUUUCUCGUAACAUGAGGAUCACCCAUGUGCCUAUGAGAUUUUUUGCAGAAGGGUGCACGCCACG | – | – | 229 | 18.1
GCAGGUUAAGUCAGGAUAUACCUAUGGAUACAUAGGUAGAAGGGACAUGAGGAUCACCCAUGUGGCUCACCUGC | 24.2 | 40.2 | – | –
CGAUGGCAUGUAGGAUAUCGAGCUCAAAGAGCUCGAGAAGGACAUGAGGAUCACCCAUGUGCACACAGACAGUGUGCGCUAUCG | 37 | 181 | – | –
UCUGUUGAAGGAUAUGCGUAAUGAGUUACGGCUCGAGGUCUACAUGAGGAUCACCCAUGUAGAAGGUCAUCAGA | 16.4 | 15.9 | – | –
UGUCGGAGCUGAGGAUAUUACAUGAGGAUCACCCAUGUAUGAACCAAUAGCUGGAAACAGCAAUGUAAGAAGGCUGCUCCGACA | 5.65 | 34.1 | – | –
UUUUUUUACUAGGAUAUCGCCGCCGAAAGGCGGCGAGAAGGAGUAACAUGAGGAUCACCCAUGUGUCCUUUUUU | 21.9 | 74.2 | – | –
AAUAUAAUAAGAGCUGGAAAUAAAACAUGAGGAUCACCCAUGUAGGAUAUCAGCACGAUAAGUGCUGAGAAGGACAACCAGCUC | 14 | 15.1 | – | –
CGGCGUAGCGUAAGGAUAUCGCGCGGUGUAAUUGUUGAGAAGGUACAUGAGGAUCACCCAUGUGGUCAGCCGGC | 40 | 40 | – | –
GUAAAGUGAGGAUAUGGUAAAGUAAGUAUGUAGUAAGUAAUCCAGAAGGCACAUGAGGAUCACCCAUGUAAAUG | 30 | 32.3 | – | –
GAUCAGAUAGGAUAUACAGGCUCGUCUUUAUAUUGAUCCCGACAUGAGGAUCACCCAUGUAGAAGGAUCAGAUC | 16.4 | 45.7 | – | –
UUAUUAUAUGUAGGAUAUGCAUAUUAUUAUUAUGCAGAAGGACAUGAGGAUCACCCAUGUAUAUUAUUAUUAUAUAUUAUGUAU | 36.3 | 61 | – | –
AAGUCGCGGUCAGGAUAUCAGAAACAAAUUGACUGAGAAGGGAUGGCACAUGAGGAUCACCCAUGUCGUCGUCGCAGUGGGUGA | 116 | 155 | – | –
ACAUGAGGAUCACCCAUGUGAUGAUCUUCCAUGUCAUAUUUCAGAAGGCACGCAUGUUUAAUGAGUGAGGAUAUGGAAUAUGCG | 802 | 553 | – | –
GCACAUGGCAUAGGAUAUAGAGCUUUAGUUUAUAUAGGUAGUUGGACUUAACUAGAAGGAUGGUACAUGAGGAUCACCCAUGUU | – | – | 20.6 | 17.4
AGGUACAUGAGGAUCACCCAUGUAAGAGACCUCAUGCGAUGUAGAAGGAUAAUCCGAGAAGAGGUAUAGGAUAUACAUGAGAAA | 177 | 149 | – | –
AAUCCACAUGAGGAUCACCCAUGUCAGGAUAUCGCGCGCGCGUUUUCGGUCUCGCGCGCGAGAAGGGACGGCUG | 24 | 48.2 | – | –
AAACACGGACAUGAGGAUCACCCAUGUGGCGAAAGCCUUGGGAGAAGGCCGAUUGCAAAGCAAUCGGAGGAUAUUCAUACCGUG | – | – | 1250 | 57
UAUGUGUCAGGAUAUUGUUAGUUUAGUUGUUUGUAUUAGUUCGAGAAGGGACAUGAGGAUCACCCAUGUUGUUU | 30.9 | 28.6 | – | –
AGAAACUACGAGAAGGACAUGAGGAUCACCCAUGUUUCCACUUAGUGGUAUGUAGGAUAUCGUAGUUUCAGGAUCGUGAGAUCA | 5.81 | 6.39 | – | –
UGGUGGAAGCAGGAUAUGCUUGUUUUAUUGAUUGCAGAAGGGCUAACAUGAGGAUCACCCAUGUAAGAGGUGUU | 428 | 196 | – | –
AAAAGACAUGAGGAUCACCCAUGUAAAAACAUAGGAGGAUAUGUCAUGAAAAAAGACUUGACAGAAGGCCUUUGUC | – | – | 164 | 65.4
CUAUGCCGAAUAGGAUAUUCGAUCAAAAGGAUAGAAGAAGGGUUACAUGAGGAUCACCCAUGUAUGCACAUGAGGAUCCCUUAG | 279 | 316 | – | –
AAUAAACUCACAGGAUAUAGCAGAGGUCGCGUGUACUUACAGGCGACGAGGCUAGAAGGGUGACCACAUGAGGAUCACCCAUGU | – | – | 1010 | 113
CACAAGAAAGUCGAAGGUUGAAGUAGAAGGACUAUAACAUGACAUGAGGAUCACCCAUGUGCCAAGUAGGAUAUGCUUUAAUCG | 7.7 | 7.38 | – | –
